According to ChEMBL document CHEMBL4376840, “Application of Fluorine- and Nitrogen-Walk Approaches: Defining the Structural and Functional Diversity of 2-Phenylindole Class of Cannabinoid 1 Receptor Positive Allosteric Modulators” (J Med Chem, 2020):

Assays:
[1] = biological target: Cannabinoid receptor 1 (Rattus norvegicus) (UniProt P20272); assay: Allosteric agonist activity at N-terminal GFP-tagged rat CB1R expressed in HEK293 cells assessed as inhibition of forskolin-induced cAMP production by measuring cAMP accumulation at minimal level at higher concentrations after 30 min by TR-FRET assay relative to forskolin; format: functional, cell-based
In short: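 HEK293 cells stably expressing N-terminal GFP-tagged rat CB1R were trypsin-EDTA dissociated and resuspended in HBSS with 0.1% BSA and 0.5mM IBMX at 500 cells/well. Cells got 5μM forskolin plus compound (1 pM – 10 μM) alone for 30 min. 4-parameter fit; Emin is the lower plateau. n ≥ 3, triplicate.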

[2] = biological target: T1, Cannabinoid receptor 1 (Homo sapiens, UniProt P21554); assay: Positive allosteric modulatory activity at human CB1R expressed in CHO-K1 cells assessed as increase in CP55940-induced inhibition of forskolin-stimulated cAMP production after 30 mins in presence of CP55940 at EC20 concentration by hit-hunter cAMP assay; format: functional, cell-based
In short: (§1)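 Read-out was chemiluminescent cAMP detection, fit with a variable-slope 4-parameter regression. n = 1–3 independent experiments in duplicate.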

[3] = biological target: T1, Cannabinoid receptor 1; assay: Positive allosteric modulatory activity at human CB1R expressed in CHO-K1 cells assessed as increase in CP55940-induced beta-arrestin2 recruitment after 90 mins in presence of CP55940 at EC20 concentration by pathhunter beta-arrestin assay; format: cell-based
In short: (§2)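 Read-out was chemiluminescent β-arrestin2 recruitment, fit with a 4-parameter regression. n = 1–3 independent experiments in duplicate.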

[4] = biological target: T1, Cannabinoid receptor 1; assay: Positive allosteric modulatory activity at human CB1R expressed in CHO-K1 cells assessed as increase in CP55940-induced beta-arrestin2 recruitment after 90 mins in presence of CP55940 at EC20 concentration by pathhunter beta-arrestin assay relative to control; format: cell-based; in short: as §2
[5] = buffer, pH 7.4, 24 h
[6] = biological target: T1, Cannabinoid receptor 1; assay: Positive allosteric modulatory activity at human CB1R expressed in CHO-K1 cells assessed as increase in CP55940-induced inhibition of forskolin-stimulated cAMP production after 30 mins in presence of CP55940 at EC20 concentration by hit-hunter cAMP assay relative to control; format: functional, cell-based; in short: as §1
[7] = biological target: T1, Cannabinoid receptor 1; assay: Positive allosteric modulatory activity at human CB1R expressed in CHO-K1 cells assessed as maximal increase in CP55940-induced beta arrestin2 recruitment after 90 mins in presence of 100 nM CP55940 by pathhunter beta-arrestin assay relative to CP55940; format: cell-based
[8] = biological target: T1, Cannabinoid receptor 1; assay: Agonist activity at human CB1 receptor expressed in CHO cell membranes assessed as increase in G-protein coupling by measuring [35S]GTPgammaS binding after 90 mins in presence of [35S]GTPgammaS by liquid scintillation analysis relative to control; format: functional
In short: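 [35S]GTPγS binding to G protein in membranes from CHO cells stably expressing human CB1R, with test compound given alone. Data fit to a variable-slope 4-parameter nonlinear regression. n = 4–6 independent experiments in duplicate.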

[9] = biological target: T1, Cannabinoid receptor 1; assay: Positive allosteric modulatory activity at human CB1R expressed in CHO-K1 cells assessed as increase in CP55940-induced inhibition of forskolin-induced cAMP accumulation by measuring cAMP accumulation at minimal level at higher concentration after 90 mins in presence of 100 nM CP55940 by hit-hunter cAMP assay relative to forskolin; format: functional, cell-based
In short: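 Uses the HitHunter CHO-K1 hCB1R cAMP set-up above. […] Data normalized to % forskolin, 4-parameter fit. n ≥ 6, triplicate.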

[10] = biological target: Cannabinoid receptor 1 (Rattus norvegicus) (UniProt P20272); assay: Positive allosteric modulatory activity at N-terminal GFP-tagged rat CB1R receptor expressed in HEK293 cells assessed as leftward shift in CP55940 dependent concentration response curve for inhibition of forskolin-induced cAMP accumulation after 30 mins by TR-FRET assay; format: functional, cell-based
[11] = biological target: T1, Cannabinoid receptor 1; assay: Allosteric agonist activity at human CB1R expressed in CHO-K1 cells assessed as inhibition of forskolin-induced cAMP accumulation by measuring cAMP accumulation at minimal level at higher concentrations after 90 mins by hit-hunter cAMP assay relative to forskolin; format: functional, cell-based
In short: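 HitHunter CHO-K1 hCB1R cells (20,000/well) were held overnight in Opti-MEM with 1% FBS. They were then co-treated at 37°C with 10 μM forskolin plus compound alone (0.10 nM – 10 μM) for 90 min. Chemiluminescent cAMP detection followed (two 60-min room-temperature steps). Data as % forskolin, variable-slope 4-parameter fit; Emin is the lower plateau. n ≥ 6, triplicate.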

[12] = biological target: T1, Cannabinoid receptor 1; assay: Allosteric agonist activity at human CB1R expressed in CHO-K1 cells assessed as increase in beta arrestin2 recruitment after 90 mins by pathhunter beta-arrestin assay relative to CP55940; format: cell-based
In short: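 PathHunter CHO-K1 hCB1R cells (20,000/well) were held overnight in Opti-MEM with 1% FBS. Compound alone (0.10 nM – 10 μM) was given at 37°C for 90 min, then detection solution for 60 min at room temperature and chemiluminescence was read.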

[13] = biological target: Cannabinoid receptor 1 (Rattus norvegicus) (UniProt P20272); assay: Positive allosteric modulatory activity at N-terminal GFP-tagged rat CB1R receptor expressed in HEK293 cells assessed as downward shift in CP55940 dependent concentration response curve for inhibition of forskolin-induced cAMP accumulation after 30 mins by TR-FRET assay; format: functional, cell-based

T1 sequence (P21554 whole entry): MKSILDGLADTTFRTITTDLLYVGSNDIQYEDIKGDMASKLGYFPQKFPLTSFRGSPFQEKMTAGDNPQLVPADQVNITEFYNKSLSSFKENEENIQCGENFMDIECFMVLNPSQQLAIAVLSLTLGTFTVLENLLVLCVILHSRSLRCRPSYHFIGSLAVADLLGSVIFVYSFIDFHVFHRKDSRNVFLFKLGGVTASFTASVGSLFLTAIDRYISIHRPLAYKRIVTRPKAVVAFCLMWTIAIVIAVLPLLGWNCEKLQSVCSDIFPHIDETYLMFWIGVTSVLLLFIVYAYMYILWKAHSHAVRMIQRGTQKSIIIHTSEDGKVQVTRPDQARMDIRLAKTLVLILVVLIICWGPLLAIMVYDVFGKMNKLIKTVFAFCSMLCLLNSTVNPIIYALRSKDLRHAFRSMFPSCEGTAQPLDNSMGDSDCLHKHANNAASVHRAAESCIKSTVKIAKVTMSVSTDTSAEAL
Sequence of Cannabinoid receptor 1 (Rattus norvegicus) (P20272 whole entry): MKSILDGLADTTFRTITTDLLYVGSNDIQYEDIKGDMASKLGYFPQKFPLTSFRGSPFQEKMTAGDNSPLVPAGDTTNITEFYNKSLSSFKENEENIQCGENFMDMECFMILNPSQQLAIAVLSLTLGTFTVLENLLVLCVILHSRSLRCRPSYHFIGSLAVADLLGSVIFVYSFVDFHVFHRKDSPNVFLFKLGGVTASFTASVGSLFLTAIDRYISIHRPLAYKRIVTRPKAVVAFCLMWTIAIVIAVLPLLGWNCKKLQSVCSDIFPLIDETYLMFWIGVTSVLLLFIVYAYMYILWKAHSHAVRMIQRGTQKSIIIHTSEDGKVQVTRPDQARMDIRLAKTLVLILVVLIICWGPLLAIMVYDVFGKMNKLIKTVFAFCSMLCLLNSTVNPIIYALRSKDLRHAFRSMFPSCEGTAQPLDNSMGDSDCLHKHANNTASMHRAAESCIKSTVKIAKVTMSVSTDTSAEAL

| Compound | EC50 [2] | EC50 [3] | Emax [4] | Therm_solubility [5] | Emax [6] | other results |
| --- | --- | --- | --- | --- | --- | --- |
| CCCCCCC(C)(C)c1ccc([C@@H]2C[C@H](O)CC[C@H]2CCCO)c(O)c1 |  |  |  |  |  | Emin [1]: 29% |
| O=[N+]([O-])CC(c1ccccc1)c1c(-c2cccc(F)c2)[nH]c2ccccc12 (configuration not stated) | 80 nM | 1300 nM |  |  |  |  |
| O=[N+]([O-])CC(c1ccccc1)c1c(-c2ccccc2)[nH]c2cnccc12 (configuration not stated) | 450 nM | > 10000 nM | 5.1% | 6.8 µM | 5.2% |  |
| O=[N+]([O-])CC(c1ccccc1)c1c(-c2ccccc2)[nH]c2cccnc12 (configuration not stated) | > 10000 nM | 1600 nM | 30% | 11.2 µM | 81% |  |
| O=[N+]([O-])CC(c1ccc(F)cc1)c1c(-c2cccc(F)c2)[nH]c2c(F)cccc12 (configuration not stated) | 230 nM | 1100 nM | 43% |  | 110% |  |
| O=[N+]([O-])CC(c1ccccc1)c1c(-c2ccccc2)[nH]c2cccc(F)c12 (configuration not stated) | 130 nM | 900 nM | 37% |  | 120% |  |
| O=[N+]([O-])CC(c1ccncc1)c1c(-c2ccccc2)[nH]c2ccccc12 (configuration not stated) | 510 nM | 4000 nM | 25% | 36.7 µM | 110% |  |
| O=[N+]([O-])CC(c1ccccc1)c1c(-c2ccccc2F)[nH]c2ccccc12 (configuration not stated) | 1400 nM | 710 nM | 7% |  | 140% |  |
| O=[N+]([O-])CC(c1cccc(F)c1)c1c(-c2ccccc2)[nH]c2ccccc12 (configuration not stated) | 730 nM | 2500 nM | 19% |  | 130% |  |
| O=[N+]([O-])CC(c1ccccc1F)c1c(-c2ccccc2)[nH]c2c(F)cccc12 (configuration not stated) | 21 nM | 680 nM |  |  |  |  |
| O=[N+]([O-])CC(c1ccc(F)cc1)c1c(-c2ccccc2)[nH]c2ccccc12 (configuration not stated) | 440 nM | > 10000 nM | 8% |  | 110% |  |
| O=[N+]([O-])CC(c1ccccc1F)c1c(-c2ccccc2)[nH]c2cc(F)ccc12 (configuration not stated) | 58 nM | 1140 nM |  |  |  |  |
| O=[N+]([O-])CC(c1cccnc1)c1c(-c2ccccc2)[nH]c2ccccc12 (configuration not stated) | 3100 nM | > 10000 nM | -8.1% | 1.1 µM | 170% |  |
| O=[N+]([O-])CC(c1ccccc1)c1c(-c2ccccc2)[nH]c2ncccc12 (configuration not stated) | 1100 nM | > 10000 nM | 7% | 159 µM | 39% |  |
| O=[N+]([O-])CC(c1ccccc1)c1c(-c2ccccc2)[nH]c2cc(F)ccc12 (configuration not stated) | 110 nM | 1100 nM | 38% |  | 120% |  |
| O=[N+]([O-])CC(c1ccccc1)c1c(-c2ccc(F)cc2)[nH]c2ccccc12 (configuration not stated) | 1600 nM | > 10000 nM | -2.2% |  | 120% |  |
| O=[N+]([O-])CC(c1ccccc1)c1c(-c2ccccc2)[nH]c2ccc(F)cc12 (configuration not stated) | 191 nM | 740 nM | 23% |  | 130% |  |
| O=[N+]([O-])CC(c1ccccc1)c1c(-c2ccccc2)[nH]c2ccncc12 (configuration not stated) | > 10000 nM | > 10000 nM | 2.8% | 23.6 µM | 4% |  |
| O=[N+]([O-])CC(c1ccccn1)c1c(-c2ccccc2)[nH]c2ccccc12 (configuration not stated) | 260 nM | > 10000 nM | 5.8% | 2.8 µM | 130% |  |
| O=[N+]([O-])CC(c1ccccc1)c1c(-c2ccccc2)[nH]c2c(F)cccc12 (configuration not stated) | 22 nM | 750 nM | 45% |  | 120% |  |
| O=[N+]([O-])CC(c1ccccc1)c1c(-c2cccnc2)[nH]c2ccccc12 (configuration not stated) | 1100 nM | > 10000 nM | 9.2% | 4.9 µM | 150% |  |
| O=[N+]([O-])CC(c1ccc(F)cc1)c1c(-c2ccccc2)[nH]c2cc(F)ccc12 (configuration not stated) | 1300 nM | 1100 nM | 32% |  | 47% |  |
| O=[N+]([O-])CC(c1ccccc1)c1c(-c2ccccc2)[nH]c2ccccc12 (racemic) |  |  | 46% |  |  | Emax [7]: 72%; Emax [8]: 28%; Emin [9]: 21%; Activity [10]: Dose-dependent effect; Emin [11]: 1.8%; Emax [12]: 27%; Activity [13]: Dose-dependent effect |
| O=[N+]([O-])CC(c1ccccc1)c1c(-c2ccncc2)[nH]c2ccccc12 (configuration not stated) | 3100 nM | 1600 nM | 19% | 2.1 µM | 88% |  |
| O=[N+]([O-])CC(c1ccc(F)cc1)c1c(-c2ccccc2)[nH]c2c(F)cccc12 (configuration not stated) | 270 nM | 700 nM | 27% |  | 121% |  |
| O=[N+]([O-])CC(c1ccc(F)cc1)c1c(-c2cccc(F)c2)[nH]c2cc(F)ccc12 (configuration not stated) | 1150 nM | 2100 nM | 56% |  | 91% |  |
| O=[N+]([O-])CC(c1ccccc1F)c1c(-c2ccccc2)[nH]c2ccccc12 (configuration not stated) | 43 nM | 1060 nM | 63% |  | 110% |  |
